# Calls of active or inactive are those of the source.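 Rule for the calls, unless noted: active = fluorescence slope higher than the sample average by over 3 SD (cut at about -0.22 in these data, passing the limit was not always enough); inactive = the rest.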
# Assays:
# [1] = inhibitors of TNFa-induced NFkB p65 translocation, primary screen, imaging, HUVEC, MLSMR starter and 10KST1 sets (AID 438;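 active = inhibition above 20% together with a positive visual image hit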;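 note: compound added about 3h40 before a 20 min TNFalpha stimulation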;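 for inhibition: signal is the nuclear over cytoplasmic p65 intensity ratio per well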); conditions: HUVEC TNFa-induced p65 nuclear translocation; cell count: measured here: nuclei count (cytotoxicity indicator), at 2.08 µM; inhibition: at 2 µM, stronger effect = higher value, 0% TNFa-plus-vehicle, 100% no-TNFa wells
# [2] = reduction of polyQ htt aggregates in cells – imaging, exon1htt(103Q)mCFP cells, high-content imaging, primary screen (AID 483;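 active = visual image review flags a hit and inhibition of aggregation exceeds 20%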;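 note: compound exposure lasted 3 days before fixation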;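 for nuclei count: percent of the per-plate median nuclei count of sample wells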); conditions: exon1htt(103Q)mCFP cell line, aggregate imaging, at 2 µM; inhibition of aggregation: stronger effect = higher value; nuclei count: measured here: cell count, toxicity
# [3] = endothelial E-selectin expression blockers – imaging, HUVEC, immunofluorescence, MLSMR starter and 10KST1 sets, primary screen (AID 487;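 active = visually confirmed hit in the image check and inhibition above 20%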;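 for inhibition: signal is fraction of cell area covered by stained E-selectin grains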;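 for nuclei count: 100% = median nuclei count of all wells on the same plate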); conditions: HUVEC TNFalpha-induced E-selectin immunofluorescence imaging, at 2 µM; inhibition: stronger effect = higher value; nuclei count: measured here: cell number, toxicity
# [4] = target: Voltage-gated potassium channel subunit beta-2 (Rattus norvegicus) (UniProt P62483); assay: inhibitors of rat Kvbeta2 reductase activity – biochemical, NADPH fluorescence, primary screen (AID 622); conditions: recombinant KvBeta, 4-cyanobenzaldehyde reduction, at 10 µM, stronger effect = higher value;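 note: slope of raw intensity against log time taken from 70 to 1610 s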
# [5] = target: Voltage-gated potassium channel subunit beta-2 (Rattus norvegicus) (UniProt P62483); assay: enhancers of rat Kvbeta2 NADPH turnover – biochemical, NADPH fluorescence, primary screen (AID 623;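 active = NADPH fluorescence slope more negative than the mean of all samples by about 3 SD, 99.7% confidence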;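 note: fluorescence intensity change per second fitted from 20 to 320 s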); conditions: Recombinant KvBeta, NADPH fluorescence decrease slope, 10 min; at 10 µM; stronger effect = lower value
# [6] = target: Muscarinic acetylcholine receptor M4 (Homo sapiens) (UniProt P08173); assay: M4-linked GIRK flux change, two-sided – cell-based, HEK293 M4/GIRK, thallium flux, BTC-AM, M4 allosteric agonist project, primary screen (AID 625;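 active = fluorescence slope after compound addition differing from the mean of all tested samples at 99.7% confidence, mostly higher but some lower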;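 note: thallium influx through GIRK channels coupled to M4 in HEK293 cells with BTC-AM dye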); conditions: at 10 µM, actives lie on both sides
# In short: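 Material – HEK293 cells with M4 receptor and GIRK channels · Buffer or medium – pH 7.3 thallium assay buffer · Doses – one dose, 10 µM final · Timing – cells overnight at 37 °C, BTC-AM loading 1 h, reads 2 min total · Measured by – kinetic fluorescence with BTC-AM dye · Controls – carbachol and DMSO controls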
# [7] = blockers of RIG-like receptor reporter activation – cell-based, Sendai virus stimulus, luciferase, 10K MLSCN set, TLR/RLR signaling modifier project, primary screen (AID 602276;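 active = inhibition at or above 50% at 10 µM; inactive = inhibition below 50%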;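 note: firefly luciferase from ISG56 promoter only with Renilla not read in this screen; 0% = Sendai virus plus DMSO and 100% = medium plus DMSO without virus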); conditions: HEK293 RL24 IRF3 luciferase reporter, at 10 µM, stronger effect = higher value
# [8] = TLR3 IRF3 reporter activation blockers – cell-based, poly I:C stimulus, luciferase, 10K MLSCN set, primary screen (AID 602277;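 active = inhibition of the reporter signal at or above 50%; inactive = inhibition below 50%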); conditions: HEK293-TLR3 RL24 IRF3 luciferase reporter, at 10 µM, stronger effect = higher value
# Sequence of Voltage-gated potassium channel subunit beta-2 (Rattus norvegicus) (P62483 whole entry, looked up): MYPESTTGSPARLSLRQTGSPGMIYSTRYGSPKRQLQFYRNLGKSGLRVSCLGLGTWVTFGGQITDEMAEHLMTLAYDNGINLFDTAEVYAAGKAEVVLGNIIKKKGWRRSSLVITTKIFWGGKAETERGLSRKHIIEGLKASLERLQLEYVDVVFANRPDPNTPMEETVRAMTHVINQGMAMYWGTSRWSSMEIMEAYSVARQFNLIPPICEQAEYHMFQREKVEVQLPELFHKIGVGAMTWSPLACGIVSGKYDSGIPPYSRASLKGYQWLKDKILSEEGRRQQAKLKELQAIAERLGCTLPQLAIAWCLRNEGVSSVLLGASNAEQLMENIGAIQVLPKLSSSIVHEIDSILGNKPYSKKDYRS
# Sequence of Muscarinic acetylcholine receptor M4 (Homo sapiens) (P08173 whole entry, looked up): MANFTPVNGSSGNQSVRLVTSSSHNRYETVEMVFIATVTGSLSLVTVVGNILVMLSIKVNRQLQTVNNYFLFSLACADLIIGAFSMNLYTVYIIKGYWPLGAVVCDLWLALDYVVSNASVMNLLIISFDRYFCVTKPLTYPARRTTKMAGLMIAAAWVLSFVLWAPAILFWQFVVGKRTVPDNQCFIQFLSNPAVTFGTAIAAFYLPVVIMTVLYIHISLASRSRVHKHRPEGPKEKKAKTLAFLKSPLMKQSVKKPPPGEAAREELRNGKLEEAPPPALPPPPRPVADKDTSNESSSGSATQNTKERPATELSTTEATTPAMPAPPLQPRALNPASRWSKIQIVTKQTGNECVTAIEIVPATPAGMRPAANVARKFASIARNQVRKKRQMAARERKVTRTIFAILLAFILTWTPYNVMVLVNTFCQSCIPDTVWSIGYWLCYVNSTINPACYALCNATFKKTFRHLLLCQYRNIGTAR
Compound,cell count [1],inhibition [1],inhibition of aggregation [2],nuclei count [2],inhibition [3],nuclei count [3],fluorescence slope [4],NADPH fluorescence slope [5],fluorescence slope [6],inhibition [7],inhibition [8]
COC(=O)c1oc2ccc(OC)cc2c1N,669,5.5% (inactive),18.1% (inactive),85.1%,-4.2% (inactive),101%,-0.523 (inactive),5.1e-06 (inactive),0.00575 (inactive),-31.8% (inactive),-55% (inactive)
COC(=O)Nc1ccc(S(=O)(=O)N(C)CC(F)(F)C(F)F)cc1,642,-11.1% (inactive),-5.6% (inactive),114%,-57.5% (inactive),86.7%,-0.568 (inactive),3.2e-05 (inactive),0.00406 (inactive),12% (inactive),13.7% (inactive)
CC(C)NC(=O)CSc1nnc(-c2ccc(C(C)(C)C)cc2)n1C,563,-16% (inactive),-4.3% (inactive),96.8%,8% (inactive),117%,-0.465 (inactive),5.2e-06 (inactive),0.00698 (inactive),4.36% (inactive),1.25% (inactive)
O=c1oc2ccccc2n1CCn1c2ccccc2c2nc3ccccc3nc21,714,-7.8% (inactive),-10.6% (inactive),103%,-9.3% (inactive),109%,-0.273 (inactive),-1.3e-05 (inactive),0.00487 (inactive),-5.18% (inactive),9.99% (inactive)
N=c1sc2ccccc2n1-c1ccccc1,402,10.9% (inactive),14.5% (inactive),96.6%,-469% (inactive),114%,-0.583 (inactive),-1.3e-05 (inactive),0.00638 (inactive),15.3% (inactive),14.4% (inactive)
COc1ccccc1-c1nnc2sc(-c3ccc(N(C)C)cc3)nn12,695,-11.2% (inactive),-34.9% (inactive),1.9%,-217% (inactive),107%,-0.517 (inactive),1.2e-05 (inactive),0.00532 (inactive),37.1% (inactive),87.1% (active)
CCCS(=O)(=O)N1CCN(C(=O)CCC2CCCC2)CC1,222,8.5% (inactive),15.8% (inactive),77.9%,-18.1% (inactive),148%,-0.435 (inactive),-3.3e-05 (inactive),0.00496 (inactive),10.9% (inactive),17.4% (inactive)
CCOC(=O)c1c(NC(=O)c2ccoc2C)sc2c1CCC2,310,0% (inactive),-0.4% (inactive),96.2%,-3.2% (inactive),96.3%,-0.407 (inactive),-1.2e-05 (inactive),0.00584 (inactive),15.7% (inactive),-10.1% (inactive)
c1ccc(-c2n[nH]c3ccccc23)cc1,708,-3% (inactive),13.9% (inactive),116%,-13.1% (inactive),106%,-0.55 (inactive),-5.6e-05 (inactive),0.00778 (inactive),-14% (inactive),-30% (inactive)
O=c1c(F)cn(C2CCCO2)c(=O)n1Cc1c(F)cccc1Cl (stereo not drawn),738,-7.1% (inactive),-9.4% (inactive),103%,-114% (inactive),140%,-0.549 (inactive),-1.3e-05 (inactive),0.00479 (inactive),5.15% (inactive),13.2% (inactive)
Cc1nnc2ccc(N3CCC4(CC3)OCCO4)nn12,538,-21% (inactive),9.6% (inactive),112%,-83% (inactive),117%,-0.322 (inactive),-3.3e-05 (inactive),0.00635 (inactive),12.5% (inactive),8.72% (inactive)
COc1ccc2nc(NC(=O)C(NS(=O)(=O)c3cccs3)C(C)C)sc2c1 (stereo not drawn),365,0.9% (inactive),-16.1% (inactive),97.8%,-222% (inactive),104%,-0.532 (inactive),1.5e-05 (inactive),0.00546 (inactive),17.4% (inactive),21% (inactive)
COc1ccc(-c2cc(C(F)F)n3ncc(C(=O)NCC4CCCO4)c3n2)cc1 (stereo not drawn),244,4.7% (inactive),-15.8% (inactive),78.7%,-51% (inactive),108%,-0.000811 (active),-2.9e-05 (inactive),0.00542 (inactive),20.7% (inactive),11.4% (inactive)
CCn1cc(C2=NOC(C(=O)Nc3cc(C)nn3-c3ccccc3)C2)c(C)n1 (stereo not drawn),542,-3.4% (inactive),11.1% (inactive),93.2%,-52.6% (inactive),84.5%,-0.448 (inactive),9.7e-06 (inactive),0.00533 (inactive),-1.87% (inactive),98.7% (active)
CC(C)(C)n1nc2c(c1NC(=O)COc1ccc(Cl)cc1)CSC2,643,3.8% (inactive),13.9% (inactive),93.1%,30.9% (inactive),95.3%,-0.467 (inactive),-3.3e-06 (inactive),0.00791 (inactive),18% (inactive),25.3% (inactive)
Cc1ccnc(NS(=O)(=O)c2ccc(N=CC3=C(O)CC(C)(C)CC3=O)cc2)n1,395,2.5% (inactive),-9% (inactive),79.4%,7.7% (inactive),110%,-0.474 (inactive),9.9e-06 (inactive),0.00511 (inactive),7.45% (inactive),1.62% (inactive)
C#CCN1C(=O)C(O)(CC(=O)c2cccc(OC)c2)c2ccccc21 (stereo not drawn),429,1.2% (inactive),-0.5% (inactive),96.2%,-130% (inactive),163%,-0.337 (inactive),-6.5e-05 (inactive),0.00596 (inactive),10.4% (inactive),14.1% (inactive)
Cc1ccc(NS(=O)(=O)c2cn(C)cn2)cc1,491,-0.5% (inactive),7.8% (inactive),89.1%,3.6% (inactive),107%,-0.44 (inactive),-0.000336 (inactive),0.00531 (inactive),15.2% (inactive),17.6% (inactive)
Cc1ccc(S(=O)(=O)NCCc2ccncc2)cc1,560,-1.9% (inactive),6.8% (inactive),92.8%,-47.2% (inactive),106%,-0.578 (inactive),-5.6e-05 (inactive),0.00601 (inactive),7.81% (inactive),17.1% (inactive)
COC(=O)c1sc(NC(=O)c2ccoc2C)nc1C,554,-7.5% (inactive),8.8% (inactive),94.1%,15.5% (inactive),98%,-0.557 (inactive),8.6e-06 (inactive),0.00464 (inactive),-18.1% (inactive),-76.5% (inactive)
O=C(Cn1cccc1)N1CCN(C(c2ccccc2)c2ccccc2)CC1,337,-8.9% (inactive),-11.9% (inactive),110%,-52.8% (inactive),107%,-0.213 (inactive),-1.1e-05 (inactive),0.00614 (inactive),13.3% (inactive),22% (inactive)
CCOC(=O)CSc1nc2ccccc2c(=O)n1CCN1CCOCC1,513,-3.4% (inactive),-7.1% (inactive),96.3%,4.2% (inactive),109%,-0.474 (inactive),-1.3e-06 (inactive),0.00551 (inactive),-2.06% (inactive),17.7% (inactive)
CCCCOC(=O)Nc1nc2ccc(OC)cc2s1,743,-10.1% (inactive),7.1% (inactive),100%,-29.1% (inactive),108%,-0.324 (inactive),-5.1e-05 (inactive),0.00658 (inactive),-0.307% (inactive),-118% (inactive)
O=C(NCCN1CCOCC1)c1ccc2c(c1)N(Cc1ccccc1)C(=O)CS2,773,-9.5% (inactive),-8.5% (inactive),102%,20.7% (inactive),105%,-0.564 (inactive),2e-05 (inactive),0.00419 (inactive),-1.65% (inactive),8.57% (inactive)
CCCCN(CC)S(=O)(=O)N1CCC(C(=O)NCc2ccc(F)cc2)CC1,705,-6.9% (inactive),-1.2% (inactive),96.5%,-8% (inactive),113%,-0.594 (inactive),-2.1e-05 (inactive),0.00507 (inactive),12.4% (inactive),15.9% (inactive)
O=C(NCc1ccc2c(c1)OCO2)c1cc2n(n1)C(C(F)(F)F)CC(c1ccc3c(c1)OCO3)N2 (stereo not drawn),407,-1.6% (inactive),26.5% (inactive),89.1%,-32% (inactive),106%,-0.558 (inactive),-4.2e-05 (inactive),0.0053 (inactive),18.5% (inactive),24.4% (inactive)
C=CCOc1nc(N2CCCC2)nc(N2CCCC2)n1,579,-7.6% (inactive),4.8% (inactive),109%,23.8% (inactive),84.1%,-0.551 (inactive),-8.3e-05 (inactive),0.00552 (inactive),10.7% (inactive),14.3% (inactive)
CC1CN(S(=O)(=O)c2cccc(C(=O)OCc3cc(=O)oc4cc(O)ccc34)c2)CC(C)O1 (stereo not drawn),380,-2.9% (inactive),3% (inactive),100%,-28.2% (inactive),83%,-0.288 (inactive),-7.6e-05 (inactive),0.00505 (inactive),23.9% (inactive),23.3% (inactive)

# — PubChem BioAssay
